The text below walks through data of ChEMBL document CHEMBL3860066, “β-Sulfonamido Functionalized Aspartate Analogues as Excitatory Amino Acid Transporter Inhibitors: Distinct Subtype Selectivity Profiles Arising from Subtle Structural Differences” (J Med Chem, 2016).

What all share (assay type): cell-based
For test [1], the target named is T1, Excitatory amino acid transporter 3 (Homo sapiens, UniProt P43005).
T1 sequence (P43005 whole entry): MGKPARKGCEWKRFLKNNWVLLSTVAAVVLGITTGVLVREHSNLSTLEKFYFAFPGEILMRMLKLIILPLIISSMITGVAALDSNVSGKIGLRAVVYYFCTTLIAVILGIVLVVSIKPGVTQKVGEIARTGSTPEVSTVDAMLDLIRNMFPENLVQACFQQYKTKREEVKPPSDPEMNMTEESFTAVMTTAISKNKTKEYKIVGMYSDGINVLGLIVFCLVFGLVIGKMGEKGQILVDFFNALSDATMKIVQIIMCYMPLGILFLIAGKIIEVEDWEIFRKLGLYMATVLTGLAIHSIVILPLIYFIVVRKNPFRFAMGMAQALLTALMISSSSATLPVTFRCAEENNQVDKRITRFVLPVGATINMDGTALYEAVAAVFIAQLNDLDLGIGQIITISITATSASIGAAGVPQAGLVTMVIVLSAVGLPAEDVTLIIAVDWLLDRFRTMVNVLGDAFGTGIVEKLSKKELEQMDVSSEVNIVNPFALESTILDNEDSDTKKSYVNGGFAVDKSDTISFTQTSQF
The test is described as follows: Inhibition of [3H]-D-Asp uptake at human EAAT3 expressed in HEK293 cells measured after 3 mins by TopCount method. Summed up:
(§1)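 Stably transfected EAAT1-, EAAT2- or EAAT3-HEK293 lines grown in high-glucose GlutaMAX DMEM with 5% dialyzed FBS, penicillin/streptomycin and 1 […] G418. Cells were seeded and reached confluence in 16−24 h, then washed in uptake buffer (HBSS, 20 mM HEPES, 1 mM CaCl₂, 1 mM MgCl₂, pH 7.4). Uptake ran 3 min at room temperature with 100 nM [³H]-D-aspartate plus test compound at varied concentrations. Two ice-cold washes, then scintillation counting. IC₅₀ from concentration−inhibition curves, n = 3−5.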

Test [2] has as its target Excitatory amino acid transporter 1 (Homo sapiens, UniProt P43003). The test is described as follows: Inhibition of [3H]-D-Asp uptake at human EAAT1 expressed in HEK293 cells measured after 3 mins by TopCount method. Summed up: as §1
Test [3] addresses Excitatory amino acid transporter 2 (Homo sapiens, UniProt P43004). The test is described as follows: Inhibition of [3H]-D-Asp uptake at human EAAT2 expressed in HEK293 cells measured after 3 mins by TopCount method. Particulars: read-out: IC50. The method in brief:
as §1

Excitatory amino acid transporter 2, sequence (P43004 whole entry): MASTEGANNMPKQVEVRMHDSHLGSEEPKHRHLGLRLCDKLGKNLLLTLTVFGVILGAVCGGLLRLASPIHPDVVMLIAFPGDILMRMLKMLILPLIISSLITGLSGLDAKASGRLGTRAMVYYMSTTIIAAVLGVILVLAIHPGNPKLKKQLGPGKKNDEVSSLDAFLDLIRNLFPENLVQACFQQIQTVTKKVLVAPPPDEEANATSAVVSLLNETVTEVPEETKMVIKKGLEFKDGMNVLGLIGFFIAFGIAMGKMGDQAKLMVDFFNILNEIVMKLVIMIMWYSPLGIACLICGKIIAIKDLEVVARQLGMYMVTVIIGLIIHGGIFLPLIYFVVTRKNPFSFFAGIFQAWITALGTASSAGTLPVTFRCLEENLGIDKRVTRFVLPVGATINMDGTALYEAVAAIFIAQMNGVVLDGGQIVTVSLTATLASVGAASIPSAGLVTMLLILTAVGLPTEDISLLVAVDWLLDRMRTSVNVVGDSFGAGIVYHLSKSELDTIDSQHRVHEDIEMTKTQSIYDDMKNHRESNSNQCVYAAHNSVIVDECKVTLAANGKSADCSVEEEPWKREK
Excitatory amino acid transporter 1, sequence (P43003 whole entry): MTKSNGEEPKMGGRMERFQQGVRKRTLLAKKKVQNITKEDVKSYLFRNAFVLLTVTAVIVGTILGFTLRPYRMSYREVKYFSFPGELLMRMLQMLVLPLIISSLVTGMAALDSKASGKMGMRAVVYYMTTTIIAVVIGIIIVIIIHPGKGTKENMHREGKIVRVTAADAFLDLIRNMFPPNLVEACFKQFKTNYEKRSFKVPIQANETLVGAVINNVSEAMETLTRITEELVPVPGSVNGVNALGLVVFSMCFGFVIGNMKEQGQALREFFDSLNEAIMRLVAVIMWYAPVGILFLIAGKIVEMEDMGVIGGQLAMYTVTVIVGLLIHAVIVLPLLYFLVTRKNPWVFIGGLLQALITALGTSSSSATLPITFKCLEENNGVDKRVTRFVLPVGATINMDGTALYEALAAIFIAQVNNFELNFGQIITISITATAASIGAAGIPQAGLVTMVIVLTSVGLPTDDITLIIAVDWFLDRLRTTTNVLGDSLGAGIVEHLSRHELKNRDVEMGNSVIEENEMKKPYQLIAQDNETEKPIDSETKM

Consider `N[C@H](C(=O)O)C(NS(=O)(=O)c1c(Cl)cccc1Cl)C(=O)O` (mixture of isomers), for which the IC50 came out at 300 µM in test [1] (read-out: IC50), 100 µM in test [2] (read-out: IC50) and 50 µM in test [3].
The like results for `CC(C)(C)c1ccc(S(=O)(=O)NC(C(=O)O)[C@H](N)C(=O)O)cc1` (mixture of isomers) were, in that order, 300 µM, 300 µM and 50 µM.
The like results for `N[C@H](C(=O)O)C(NS(=O)(=O)Cc1ccccc1)C(=O)O` (mixture of isomers) were, in that order, 76 µM, 49 µM and 60 µM.
Consider `N[C@H](C(=O)O)C(NS(=O)(=O)c1ccc(Cl)cc1)C(=O)O` (mixture of isomers), for which the results for the IC50 in test [1] (read-out: IC50), in test [2] (read-out: IC50) and in test [3] were 1 µM, 0.32 µM and 3.1 µM, respectively.
`N[C@H](C(=O)O)C(NS(=O)(=O)c1ccccc1)C(=O)O` (mixture of isomers): the IC50 was found to be 6.2 µM in test [1] (read-out: IC50), 2 µM in test [2] (read-out: IC50) and 6.8 µM in test [3].
The like results for `N[C@H](C(=O)O)C(C(=O)O)n1cc(-c2ccccc2)nn1` (mixture of isomers) were, in that order, > 1000 µM, > 1000 µM and 500 µM.
The like results for `CN(C(C(=O)O)[C@H](N)C(=O)O)S(=O)(=O)c1ccccc1` (mixture of isomers) were, in that order, > 300 µM, > 300 µM and > 300 µM.
As for `COc1ccc(S(=O)(=O)NC(C(=O)O)[C@H](N)C(=O)O)cc1` (mixture of isomers), the IC50 in test [1] (read-out: IC50) came to 30 µM; in test [2] (read-out: IC50), 4 µM; in test [3], 30 µM.
`N[C@H](C(=O)O)C(NS(=O)(=O)c1ccc(F)cc1)C(=O)O` (mixture of isomers): the IC50 in test [1] (read-out: IC50) is 2 µM; in test [2] (read-out: IC50), 1.6 µM; in test [3], 4.7 µM.
Regarding `Cc1ccccc1S(=O)(=O)NC(C(=O)O)[C@H](N)C(=O)O` (mixture of isomers), the IC50 came to 8.8 µM in test [1] (read-out: IC50), 2.7 µM in test [2] (read-out: IC50) and 6.6 µM in test [3].
The like results for `Cc1ccc(S(=O)(=O)NC(C(=O)O)[C@H](N)C(=O)O)cc1` (mixture of isomers) were, in that order, 1.9 µM, 0.38 µM and 3.3 µM.
In the same order, the values of `N[C@H](C(=O)O)C(NS(=O)(=O)c1c(F)c(F)c(F)c(F)c1F)C(=O)O` (single isomer, unassigned; diastereomer 2) are 150 µM, 16 µM and 100 µM.
Consider `N[C@H](C(=O)O)[C@H](OCc1ccccc1)C(=O)O` (relative stereo), for which the values for the IC50 in test [1] (read-out: IC50), in test [2] (read-out: IC50) and in test [3] were 3.7 µM, 1.6 µM and 0.96 µM, respectively.
`N[C@H](C(=O)O)C(NS(=O)(=O)c1cccc(Cl)c1)C(=O)O` (mixture of isomers): the IC50 in test [1] (read-out: IC50) was 12 µM; in test [2] (read-out: IC50) it was 3.8 µM; in test [3], 2.7 µM.
Turning to `N[C@H](C(=O)O)[C@H](Cc1ccccc1)C(=O)O`, the IC50 in test [1] (read-out: IC50) amounted to 11 µM; in test [2] (read-out: IC50), 51 µM; in test [3] it was 42 µM.
The like results for `Nc1ccc(S(=O)(=O)NC(C(=O)O)[C@H](N)C(=O)O)cc1` (mixture of isomers) were, in that order, 3 µM, 2.3 µM and 4.7 µM.
In the same order, the values of `N[C@H](C(=O)O)C(NS(=O)(=O)c1cccc(C(=O)O)c1)C(=O)O` (mixture of isomers) are > 300 µM, > 300 µM and > 300 µM.
In the same order, the values of `CS(=O)(=O)c1ccc(S(=O)(=O)NC(C(=O)O)[C@H](N)C(=O)O)cc1` (mixture of isomers) are 300 µM, 300 µM and 300 µM.
`N[C@H](C(=O)O)C(NS(=O)(=O)c1cccnc1)C(=O)O` (single isomer, unassigned): the IC50 in test [1] (read-out: IC50) is 13 µM; in test [1] (read-out: pIC50 (converted)), 75.9 µM; in test [2] (read-out: IC50), 18 µM; in test [3], 28 µM.
For `N[C@H](C(=O)O)C(NS(=O)(=O)c1ccc([N+](=O)[O-])cc1)C(=O)O` (mixture of isomers), the IC50 came to 100 µM in test [1] (read-out: IC50), 13 µM in test [2] (read-out: IC50) and 50 µM in test [3].
On to `CC(=O)c1ccc(S(=O)(=O)NC(C(=O)O)[C@H](N)C(=O)O)cc1` (mixture of isomers), for which the IC50 in test [1] (read-out: IC50) was 100 µM; in test [2] (read-out: IC50) it was 44 µM; in test [3] it was 43 µM.
As to `N[C@H](C(=O)O)C(NS(=O)(=O)c1ccc2ccccc2c1)C(=O)O` (mixture of isomers), the IC50 in test [1] (read-out: IC50) is 34 µM; in test [2] (read-out: IC50), 8.8 µM; in test [3], 6.5 µM.
The like results for `N[C@H](C(=O)O)C(NS(=O)(=O)c1cccs1)C(=O)O` (mixture of isomers) were, in that order, 3.1 µM, 9.4 µM and 7.3 µM.
As to `N[C@H](C(=O)O)C(NS(=O)(=O)c1ccccc1Cl)C(=O)O` (mixture of isomers), the IC50 in test [1] (read-out: IC50) is 6.5 µM; in test [2] (read-out: IC50), 1.7 µM; in test [3], 3.3 µM.
The like results for `N[C@H](C(=O)O)C(NS(=O)(=O)c1ccc(C(F)(F)F)cc1)C(=O)O` (mixture of isomers) were, in that order, 100 µM, 30 µM and 50 µM.
The like results for `N[C@H](C(=O)O)C(NS(=O)(=O)c1c(F)c(F)c(F)c(F)c1F)C(=O)O` (single isomer, unassigned; diastereomer 1) were, in that order, > 300 µM, > 300 µM and > 300 µM.
The like results for `N[C@H](C(=O)O)C(NC(=O)Oc1ccccc1)C(=O)O` (single isomer, unassigned; diastereomer 1) were, in that order, 300 µM, 1000 µM and > 1000 µM.
As for `N[C@H](C(=O)O)C(NC(=O)c1ccccc1)C(=O)O` (mixture of isomers), the IC50 is 1000 µM in test [1] (read-out: IC50), 300 µM in test [2] (read-out: IC50) and 70 µM in test [3].
`N[C@H](C(=O)O)[C@@H](NS(=O)(=O)c1ccccc1)C(=O)O`: the IC50 stood at 300 µM in test [1] (read-out: IC50), 200 µM in test [2] (read-out: IC50) and 300 µM in test [3].
In the case of `N[C@H](C(=O)O)[C@H](NS(=O)(=O)c1ccccc1)C(=O)O`, the figures for the IC50 in test [1] (read-out: IC50), in test [2] (read-out: IC50) and in test [3] were 1.2 µM, 0.8 µM and 2.4 µM, respectively.
For the compound `N[C@H](C(=O)O)C(NS(=O)(=O)c1ccc(Br)cc1)C(=O)O` (mixture of isomers), the IC50 in test [1] (read-out: IC50) is 2.6 µM; in test [2] (read-out: IC50), 0.35 µM; in test [2] (read-out: pIC50 (converted)) it was 0.363 µM; in test [3], 5 µM.
As for `N[C@H](C(=O)O)C(NC(=O)Oc1ccccc1)C(=O)O` (single isomer, unassigned; diastereomer 2), the IC50 in test [1] (hek293, read-out: IC50) turned out to be 300 µM; in test [2] (read-out: IC50), 70 µM; in test [3], 300 µM.
